Compounds with a hit are over-represented: about 9.2% of the library has one in this group of screens.
HCT116 bCat-KO – beta-catenin-lacking colon tumor cell growth suppression; actives 1.5% (n = 140,000); viability, % at 10 µM; HCT116 beta-catenin knockout viability, CellTiter-Glo, 60 h; hits give low values;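 active = viability at or under a set limit, the compound median less 4 SD, cut at about 6% in these data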
HCT116 PTEN-null – suppresses growth of cells with PTEN deletion; HCT116 PTEN-null viability, CellTiter-Glo, 60 h; hits give low values; viability, % at 10 µM; actives 1.2% (n = 140,000); AID 827;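 active = viability at or below a set limit, 4 SD under the median of all tested compounds, cut at about 3.7% in these data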;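 note: PTEN knockout HCT116 line with beta catenin targeted HCT116 as companion control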
Lmaj promast – inhibitors of Leishmania major promastigote growth; actives 9% (n = 200,000); Leishmania major promastigotes, resazurin fluorescence viability; inhibition, % at 10 µM; AID 1063; in the data active = inhibition above about 50%;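 note: promastigotes grown with compound for 44 hours at 28 °C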
Dynein cargo inh – blocks dynein driven cargo transport along microtubules; 3617.4 mouse cells, GR-EGFP nuclear translocation imaging; test concentration mostly 20 µM; stimulated with dexamethasone, 1 µM; hits give low values; z-score, hits read low; actives 0.47% (n = 220,000); AID 1381;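 active = plate z-score of nuclear minus cytoplasmic receptor signal below a set negative limit, without overly bright fluorescence or cell loss, cut at about -3.5 in these data, passing the limit was not always enough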;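 note: z-score of nuclear minus cytoplasmic ring GR-EGFP intensity difference per well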
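Buffer or medium: tet-free medium with charcoal-stripped serum / Also added: dexamethasone agonist, 1.0 µM final, for 30 min / Timing: induction 48 h, compound 1 h, agonist 30 min / Measured by: high-content fluorescence imaging after fixation / Read-out: nuclear-to-cytoplasmic GR-EGFP distribution per well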
Autophagy HCS – autophagy modulation, high-content screen | MEF GFP-LC3 puncta imaging; test concentration mostly 10 µM | calls only at 10 µM (by protocol) | actives 0.98% (n = 190,000);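 active = percentage of spot-positive cells more than 3 SD above its plate mean, without a fluorescence outlier flag or 80% toxicity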
A number is an active result; - = inactive; . = no result shown; + = active, no number.

SMILES | HCT116 bCat-KO | HCT116 PTEN-null | Lmaj promast | Dynein cargo inh | Autophagy HCS
O=C(O)c1cc(-c2ccco2)nc2cc3ccccc3cc12 | . | . | . | - | .
COc1cc2c(cc1OC)C1=CC(=O)C(=O)N1C(C)(C)C2 | . | . | - | - | +
CC(C)N1CCc2c(sc(NC(=O)c3ccc(S(=O)(=O)N4CCc5ccccc54)cc3)c2C(N)=O)C1 | . | . | 100.2 | - | +
O=C(CSc1ccc(-c2ccco2)nn1)c1ccccc1 | - | - | - | - | -
O=C(COc1ccc2ccccc2c1)NNC(=O)Cc1ccccc1 | - | - | - | - | -
C=CCNCCCCOc1cccc(Br)c1 | . | . | 96.1 | - | -
Cn1cc(CN2CCCCC2CO)c(-c2ccc(Oc3ccccc3)cc2)n1 (centres undefined) | . | . | 63 | - | -
CCNc1nc(NCC)n2c(SCC(=O)Nc3ccc(F)cc3[N+](=O)[O-])nnc2n1 | . | . | - | - | -
CN(C(=O)CSc1ncnc2sc(-c3ccccc3)cc12)C1CCS(=O)(=O)C1 (centres undefined) | . | . | - | - | -
COC(=O)CSc1nc(N)c2c3c(sc2n1)CCCC3 | - | - | 70.6 | - | -
CCOc1ccc(NC(=O)c2cn(CC(C)C)c(=O)c3c2c2ccccc2n3C)cc1 | - | - | - | - | +
C#CCNC(=O)C1=C[C@@H](c2ccc(C(F)(F)F)cc2)C[C@@H](OCCCCO)O1 | . | . | - | - | -
CCc1ccc(/C(C)=N/NC(=O)c2ccccn2)cc1 | . | . | - | - | -
COc1cc(OC)cc(C(=O)N[C@H](C(=O)Nc2ccc(NC(C)=O)cc2)C(C)C)c1 | . | . | - | - | -
O=C(CCC1CCCN(Cc2ccc3c(c2)OCCO3)C1)NCc1ccc(F)c(F)c1 (centres undefined) | . | . | 73.1 | - | -
CCOC(=O)c1cc2c(ccn2C)n1CC(=O)N1CCC(Cc2ccccc2)CC1 | - | - | 95 | - | -
CCOC(=O)C1CCCN(c2nc(C)nc3c2oc2ccccc23)C1 (centres undefined) | - | - | - | - | -
CC(C)OCCCN1CN(S(=O)(=O)c2cccs2)c2nc3ccccc3nc21 | . | . | . | - | .
COc1cc(CN2CCNC(=O)C2CC(=O)N(C)Cc2cccnc2)cc(OC)c1 (centres undefined) | . | . | - | - | -
Cc1cccc(OCCn2cnc(Cl)c2Cl)c1 | . | . | . | - | .
O=C(N/C(=C/c1cccc([N+](=O)[O-])c1)C(=O)N1CCCCCC1)c1cccs1 | - | - | 61 | - | -
CN1CCC2(CC1)Nc1nc(SCc3ccc(Cl)cc3)nn1C1=C2CN(C)CC1 | - | - | 97 | - | -
COc1ccccc1-c1nc2n(n1)C(c1cccs1)C(C(=O)Nc1cccnc1)=C(C)N2 (centres undefined) | - | - | 99 | - | -
c1ccc(COCCN2CCN(CCOCc3ccccc3)CC2)cc1 | - | - | 95.2 | - | -
Cc1noc(/C=C/c2cccs2)c1S(=O)(=O)N1CCC(C(=O)NCCCN2CCCC(C)C2)CC1 (centres undefined) | . | . | 96.1 | - | -
SMILES | HCT116 bCat-KO | HCT116 PTEN-null | Lmaj promast | Dynein cargo inh | Autophagy HCS
N#CC1=C(N)Oc2cc3ccccc3cc2C1c1cccs1 (centres undefined) | - | - | - | - | -
O=C(CSc1nnc2ccc(-c3ccccc3)nn12)NCC1CCCO1 (centres undefined) | . | . | - | - | -
CC(O)CNCCCOc1ccccc1OCc1ccccc1 (centres undefined) | . | . | 99 | - | -
CCOC(=O)NC(=O)c1cn(N(C)c2ncc(C(F)(F)F)cc2Cl)c(=O)[nH]c1=O | . | . | - | - | -
CCc1nnc(NC(=O)CSc2nnc3ncccn23)s1 | - | - | - | - | -
CCOC(=O)c1c(NC(=O)C(Sc2ccccc2)c2ccccc2)sc(C(=O)N(C)C)c1C (centres undefined) | - | - | 98 | - | -
C/C(=N\NC(=O)C(N)=O)c1cccc([N+](=O)[O-])c1 | . | . | - | - | -
O=C(NN=C(Cc1ccccc1)Cc1ccccc1)c1ccccc1O | . | . | 61 | - | -
Cc1ccc(-n2nc(-c3ccc(OC(F)(F)F)cc3)cc2N)cc1C | . | . | . | - | .
CCOC(=O)c1c(C)n(C)c2cc(CN(C)C)c(O)c(S(=O)(=O)c3ccccc3)c12 | . | . | - | - | -
CC(C(O)c1ccc(O)cc1)N1CCC(Cc2ccccc2)CC1 (centres undefined) | . | . | 96 | - | -
C=C(C)c1cccc(C(C)(C)NC(=O)N2CCCC(C)C2)c1 (centres undefined) | - | - | - | - | -
COc1ccccc1N1CCN(C(c2ccccc2)c2nnnn2CCc2ccccc2)CC1 (centres undefined) | - | - | 64 | - | -
CC(CCc1ccccc1)NC(=O)CNC(=O)COc1ccccc1 (centres undefined) | . | . | - | - | -
CCOC(=O)C1CCCN(c2c(C(=O)c3ccccc3)cnc3ccccc23)C1 (centres undefined) | . | . | 50.7 | - | -
Cc1cc(N=NC(=O)c2ccccc2)ccc1O | . | . | 85.6 | - | -
COc1cc(C)ccc1OCCOCCOc1ccccc1[N+](=O)[O-] | - | - | - | - | -
C/C(=N\N=C(N)N)c1cccc([N+](=O)[O-])c1 | - | - | 63.5 | - | -
COC(=O)Cn1c(=NC(=O)c2nc3ccccc3s2)sc2cc(S(N)(=O)=O)ccc21 | - | - | - | - | -
NS(=O)(=O)c1ccc(N2C(=O)C(=O)/C(=C(/O)c3ccccc3)C2c2ccc(Cl)cc2)cc1 (centres undefined) | . | . | . | - | .
Cc1ccc(C2CC(C(F)F)n3ncc(C(=O)Nc4cnn(Cc5ccccc5C)c4)c3N2)cc1 (centres undefined) | 1.8 | 2.1 | - | - | -
O=C(c1cccs1)n1nc(-c2cccnc2)nc1NCc1ccco1 | . | . | - | - | -
C=CCNC(=O)/C(C#N)=C/c1c(C)nn(-c2ccc(Cl)cc2)c1Cl | - | - | 89 | - | -
CC(C(=O)N1CCCc2c1c(=O)oc1ccc(O)cc21)N1CCc2ccccc2C1 (centres undefined) | - | - | 94.6 | - | -
CC(=O)C(=Nc1ccccc1Cl)NNc1ccc(Cl)cc1 | - | - | 93 | - | -
CC(C)c1ccc(C(=O)NCCCN2CCN(CCCNC(=O)c3ccc(C(C)C)cc3)CC2)cc1 | 1.5 | 2.0 | - | - | -
CCOc1ccc(NC(=O)Nc2ccc(NC(C)=O)cc2)cc1 | . | . | - | - | -
Cc1ccc(Nc2nc(CSc3nnc(-c4ccccc4C)n3C)cs2)cc1 | - | - | - | - | -
C/C(=N\NC(N)=S)C12CC3CC(CC(C3)C1)C2 | - | - | 100.5 | - | -

Source: PubChem BioAssay (several laboratories)
